Experimental data as given in ChEMBL document CHEMBL1765015, “Discovery of a potent and efficacious peptide derivative for δ/μ opioid agonist/neurokinin 1 antagonist activity with a 2',6'-dimethyl-L-tyrosine: in vitro, in vivo, and NMR-based structural studies” (J Med Chem, 2011).

Experiments:
Substance-P receptor [1] = target: Substance-P receptor (Homo sapiens, UniProt P25103); experiment: Displacement of [3H]substance P from human NK1 receptor expressed in CHO cells; type: cell-based
Mu-type opioid receptor [2] = target: T1, Mu-type opioid receptor (Rattus norvegicus, UniProt P33535); experiment: Displacement of [3H]DAMGO from rat mu opioid receptor expressed in mouse HN9.10 cells; type: cell-based
T1 sequence (P33535 whole entry): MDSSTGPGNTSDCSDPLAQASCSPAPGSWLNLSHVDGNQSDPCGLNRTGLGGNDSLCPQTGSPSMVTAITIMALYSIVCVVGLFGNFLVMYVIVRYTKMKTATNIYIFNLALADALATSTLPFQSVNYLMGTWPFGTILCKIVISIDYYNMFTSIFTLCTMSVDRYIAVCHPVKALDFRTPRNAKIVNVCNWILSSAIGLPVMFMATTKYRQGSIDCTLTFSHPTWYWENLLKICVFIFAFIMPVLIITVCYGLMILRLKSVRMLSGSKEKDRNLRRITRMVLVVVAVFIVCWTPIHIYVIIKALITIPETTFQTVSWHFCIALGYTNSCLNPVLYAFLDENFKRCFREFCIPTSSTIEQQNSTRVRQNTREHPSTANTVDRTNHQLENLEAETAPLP

[3] = target: Substance-P receptor (Cavia porcellus) (UniProt P30547); experiment: Antagonist activity at NK1 receptor in guinea pig ileum assessed as inhibition of substance P-induced muscle contraction; type: functional, tissue-based
Substance-P receptor (Cavia porcellus), sequence (P30547 whole entry): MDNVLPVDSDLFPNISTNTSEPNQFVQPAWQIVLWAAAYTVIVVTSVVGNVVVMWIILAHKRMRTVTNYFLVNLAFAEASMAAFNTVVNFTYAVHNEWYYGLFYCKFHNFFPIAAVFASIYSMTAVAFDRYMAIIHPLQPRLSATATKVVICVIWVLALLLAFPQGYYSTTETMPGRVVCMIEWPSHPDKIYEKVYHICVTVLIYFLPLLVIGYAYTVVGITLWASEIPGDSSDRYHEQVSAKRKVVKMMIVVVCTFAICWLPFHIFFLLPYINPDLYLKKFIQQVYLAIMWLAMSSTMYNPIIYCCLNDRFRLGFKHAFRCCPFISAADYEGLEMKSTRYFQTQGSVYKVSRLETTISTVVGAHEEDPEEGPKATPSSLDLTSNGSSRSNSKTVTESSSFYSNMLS

Plasma = experiment: Metabolic stability in rat plasma after up to 6 hrs; type: ADME, cell-free
Summary of the method: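 DMSO stock diluted 1000-fold into rat plasma, giving 50 μg/mL final, and incubated at 37 °C. Aliquots taken at 1, 2, 4 and 6 h, proteins precipitated with acetonitrile, and remaining parent measured by HPLC. Three independent experiments, mean ± SD; half-life calculated.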

[4] = target: T2, Delta-type opioid receptor (Homo sapiens, UniProt P41143); experiment: Displacement of [3H]DPDPE from human delta opioid receptor expressed in mouse HN9.10 cells; type: cell-based
T2 sequence (P41143 whole entry): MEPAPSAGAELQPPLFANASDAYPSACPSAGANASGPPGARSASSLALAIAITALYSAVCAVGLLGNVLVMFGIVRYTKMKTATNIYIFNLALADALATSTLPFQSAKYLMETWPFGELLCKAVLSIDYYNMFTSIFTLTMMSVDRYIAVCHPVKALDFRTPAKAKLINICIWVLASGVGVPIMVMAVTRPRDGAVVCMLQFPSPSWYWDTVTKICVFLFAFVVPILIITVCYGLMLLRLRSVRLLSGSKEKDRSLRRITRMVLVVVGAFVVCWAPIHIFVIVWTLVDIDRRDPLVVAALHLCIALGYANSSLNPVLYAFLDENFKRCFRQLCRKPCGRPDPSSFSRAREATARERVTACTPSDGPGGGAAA

Substance-P receptor [5] = target: Substance-P receptor (Rattus norvegicus, UniProt P14600); experiment: Displacement of [3H]substance P from rat NK1 receptor expressed in CHO cells; type: cell-based
Substance-P receptor (Rattus norvegicus, UniProt P14600), sequence (P14600 whole entry): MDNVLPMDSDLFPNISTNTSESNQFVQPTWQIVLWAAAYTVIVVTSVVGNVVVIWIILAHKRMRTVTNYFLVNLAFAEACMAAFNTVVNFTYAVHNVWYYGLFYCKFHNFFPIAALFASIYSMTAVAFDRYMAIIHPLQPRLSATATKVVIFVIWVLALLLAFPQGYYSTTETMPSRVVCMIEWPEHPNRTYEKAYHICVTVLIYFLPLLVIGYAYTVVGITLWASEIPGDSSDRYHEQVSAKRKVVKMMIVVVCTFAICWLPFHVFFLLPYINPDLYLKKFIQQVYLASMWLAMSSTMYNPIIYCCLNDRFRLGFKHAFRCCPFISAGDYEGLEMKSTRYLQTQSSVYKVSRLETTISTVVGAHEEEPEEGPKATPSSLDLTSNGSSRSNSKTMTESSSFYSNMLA

[6] = target: T2, Delta-type opioid receptor; experiment: Agonist activity at human opioid delta receptor expressed in mouse HN9.10 cells assessed as [35S]GTPgammaS binding; type: functional, cell-based
Summary of the method: (§1)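 [35S]GTPγS binding on membranes of HN9.10 cells stably expressing human DOR or rat MOR, about 1 pmol receptor/mg membrane protein. logEC50 from non-linear regression of at least two independent experiments in duplicate; EC50 is the antilog. Emax given as percent stimulation.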

[7] = target: T2, Delta-type opioid receptor; experiment: Agonist activity at human opioid delta receptor expressed in mouse HN9.10 cells assessed as [35S]GTPgammaS binding relative to control; type: functional, cell-based; summary of the method: as §1
[8] = target: Delta-type opioid receptor (Mus musculus, UniProt P32300); experiment: Agonist activity at delta opioid receptor in mouse vas deferens assessed as inhibition of electrically-stimulated muscle contraction; type: functional, tissue-based
Delta-type opioid receptor (Mus musculus, UniProt P32300), sequence (P32300 whole entry): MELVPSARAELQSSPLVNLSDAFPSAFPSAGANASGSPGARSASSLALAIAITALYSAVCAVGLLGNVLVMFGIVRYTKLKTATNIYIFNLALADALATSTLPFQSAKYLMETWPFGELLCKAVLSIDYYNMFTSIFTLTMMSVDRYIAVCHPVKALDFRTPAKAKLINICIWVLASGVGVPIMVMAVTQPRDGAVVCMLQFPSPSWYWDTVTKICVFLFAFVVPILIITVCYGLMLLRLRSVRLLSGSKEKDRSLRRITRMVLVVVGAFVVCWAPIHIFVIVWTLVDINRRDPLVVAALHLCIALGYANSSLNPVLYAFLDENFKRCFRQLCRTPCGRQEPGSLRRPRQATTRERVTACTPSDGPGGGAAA

Mu-type opioid receptor [9] = target: T1, Mu-type opioid receptor; experiment: Agonist activity at rat mu opioid receptor expressed in mouse HN9.10 cells assessed as [35S]GTPgammaS binding; type: functional, cell-based
Mu-type opioid receptor [10] = target: Mu-type opioid receptor (Cavia porcellus, UniProt P97266); experiment: Agonist activity at mu opioid receptor in guinea pig ileum assessed as inhibition of electrically-stimulated muscle contraction; type: functional, tissue-based
Mu-type opioid receptor (Cavia porcellus, UniProt P97266), sequence (P97266 whole entry): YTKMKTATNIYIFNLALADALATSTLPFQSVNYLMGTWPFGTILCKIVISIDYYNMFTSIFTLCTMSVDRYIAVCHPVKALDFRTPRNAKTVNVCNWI

Rattus norvegicus = experiment: Antinociceptive activity in Sprague-Dawley rat assessed as time required to maximum activity on reduction in infrared heat-induced paw withdrawal latency at 10 ug administered intrathecally; type: functional
Summary of the method: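 Male Sprague-Dawley rats (200-225 g) fitted with a lumbar intrathecal catheter under ketamine/xylazine and given 5-7 days recovery. Dose of 10 μg in 5 μL i.t., followed by air bubble and saline flush. Radiant heat applied to left hind paw after 20 min acclimation, with 33.0 s cutoff. Baseline taken 30 min before dosing; […], mean ± SEM.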

[11] = target: Mu-type opioid receptor (Rattus norvegicus) (UniProt P33535); experiment: Agonist activity at rat mu opioid receptor expressed in mouse HN9.10 cells assessed as [35S]GTPgammaS binding relative to control; type: functional, cell-based; summary of the method: as §1
Mu-type opioid receptor (Rattus norvegicus), sequence (P33535 whole entry): as the sequence (P33535 whole entry) above

Substance-P receptor (Homo sapiens, UniProt P25103), sequence (P25103 whole entry): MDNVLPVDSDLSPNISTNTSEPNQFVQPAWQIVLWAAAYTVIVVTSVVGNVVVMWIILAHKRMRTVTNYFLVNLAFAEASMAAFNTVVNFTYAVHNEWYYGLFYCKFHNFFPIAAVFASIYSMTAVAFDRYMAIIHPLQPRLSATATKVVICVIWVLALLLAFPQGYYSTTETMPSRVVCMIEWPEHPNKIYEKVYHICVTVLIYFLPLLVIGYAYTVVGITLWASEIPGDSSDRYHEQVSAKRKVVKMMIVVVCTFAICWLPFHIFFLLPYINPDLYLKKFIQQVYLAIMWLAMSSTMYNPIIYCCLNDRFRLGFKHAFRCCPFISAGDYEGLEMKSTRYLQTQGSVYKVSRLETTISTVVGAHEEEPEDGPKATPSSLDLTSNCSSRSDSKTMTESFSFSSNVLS

Structure (SMILES)	IC50 (Substance-P receptor [1]) [nM]	IC50 (Mu-type opioid receptor [2]) [nM]	Ke [3] [nM]	Stability (Plasma)	IC50 [4] [nM]	IC50 (Substance-P receptor [5]) [nM]	EC50 ([6]; read-out: EC50) [nM]	EC50 ([6]; read-out: pEC50 (converted)) [nM]	Emax [7] [%]	IC50 [8] [nM]	EC50 (Mu-type opioid receptor [9]; read-out: EC50) [nM]	IC50 (Mu-type opioid receptor [10]) [nM]	Time (Rattus norvegicus) [min]	Ki (Substance-P receptor [1]) [nM]	Emax [11] [%]	Ki (Substance-P receptor [5]) [nM]	Ki [4] [nM]	EC50 (Mu-type opioid receptor [9]; read-out: pEC50 (converted)) [nM]
CSCC[C@H](NC(=O)[C@H](Cc1ccccc1)NC(=O)CNC(=O)[C@@H](C)NC(=O)[C@@H](N)Cc1c(C)cc(O)cc1C)C(=O)N1CCC[C@H]1C(=O)N[C@@H](CC(C)C)C(=O)N[C@@H](Cc1c[nH]c2ccccc12)C(=O)NCc1cc(C(F)(F)F)cc(C(F)(F)F)c1	0.0182	4.27	7.5	Stable	0.38	5.13	–	–	–	–	–	–	–	–	–	–	–	–
CCCC[C@H](NC(=O)[C@H](Cc1ccccc1)NC(=O)CNC(=O)[C@@H](C)NC(=O)[C@@H](N)Cc1c(C)cc(O)cc1C)C(=O)N1CCC[C@H]1C(=O)N[C@@H](CC(C)C)C(=O)N[C@@H](Cc1c[nH]c2ccccc12)C(=O)N(C)Cc1cc(C(F)(F)F)cc(C(F)(F)F)c1	0.468	3.31	6.1	–	0.977	30.9	2.3	7.08	49	14	8	110	–	–	–	–	–	–
CSCC[C@H](NC(=O)[C@H](Cc1ccccc1)NC(=O)CNC(=O)[C@@H](C)NC(=O)[C@@H](N)Cc1ccc(O)cc1)C(=O)N1CCC[C@H]1C(=O)N[C@@H](CC(C)C)C(=O)N[C@@H](Cc1c[nH]c2ccccc12)C(=O)NCc1cc(C(F)(F)F)cc(C(F)(F)F)c1	–	–	–	–	–	–	–	–	–	–	–	–	15	–	–	–	–	–
CCCC[C@H](NC(=O)[C@H](Cc1ccccc1)NC(=O)CNC(=O)[C@@H](C)NC(=O)[C@@H](N)Cc1c(C)cc(O)cc1C)C(=O)N1CCC[C@H]1C(=O)N[C@@H](CC(C)C)C(=O)N[C@@H](Cc1c[nH]c2ccccc12)C(=O)NCc1cccc(C(F)(F)F)c1	2.19	–	14	–	8.51	389	0.2	0.437	50	8.7	–	22	–	1	17	140	–	–
CN1CC[C@]23c4c5ccc(O)c4O[C@H]2[C@@H](O)C=C[C@H]3[C@H]1C5 [MORPHINE]	–	–	–	–	–	–	–	–	–	–	–	–	20	–	–	–	–	–
CCCC[C@H](NC(=O)[C@H](Cc1ccccc1)NC(=O)CNC(=O)[C@@H](C)NC(=O)[C@@H](N)Cc1c(C)cc(O)cc1C)C(=O)N1CCC[C@H]1C(=O)N[C@@H](CC(C)C)C(=O)N[C@@H](Cc1c[nH]c2ccccc12)C(=O)NCc1cc(C(F)(F)F)cc(C(F)(F)F)c1	0.166	–	13	–	24	–	–	0.126	–	–	–	–	–	–	–	–	–	–
CCCC[C@H](NC(=O)[C@H](Cc1ccccc1)NC(=O)CNC(=O)[C@@H](C)NC(=O)[C@@H](N)Cc1c(C)cc(O)cc1C)C(=O)N1CCC[C@H]1C(=O)N[C@@H](CC(C)C)C(=O)N[C@@H](Cc1c[nH]c2ccccc12)C(=O)NCc1ccc(OC)c(OC)c1	2	0.631	24	–	0.316	891	0.6	–	42	8.8	0.72	23	–	0.95	48	320	0.15	0.955
